ChEMBL document CHEMBL4602651, “Development of selective mono or dual PROTAC degrader probe of CDK isoforms” (Eur J Med Chem, 2020)
Activity calls are given as the source filed them. No cut-off for these calls is given here.

What was measured:
PC-3 [1] = assay: Antiproliferative activity against AR-negative human PC3 cells assessed as reduction in cell viability after 5 days by CCK8 assay; assay type: functional, cell-based; conditions: PC-3, 120 h
Procedure, shortened: (§1)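 Cells seeded at 3 × 10^3 per well for 24 h, then dosed in 10-point, 3-fold serial dilution from 10 µM. CCK-8 added after 5 days, 4 h at 37 °C, absorbance at 450 nm. IC50 averaged from three separate determinations (at least two independent runs, duplicate wells). PC-3 grown in DMEM/F12 (1:1), LO2 in RPMI 1640, both with 10% FBS.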

[2] = target: T1, Protein cereblon/Cyclin-dependent kinase 2/Cyclin-dependent kinase 9 (Homo sapiens, UniProt P24941+P50750+Q96SW2); assay: Protac activity at CRBN/CDK2/CDK9 in AR-negative human PC3 cells assessed as induction of CDK9 protein degradation at 500 nM after 4 hrs by Western blot analysis relative to control; assay type: cell-based; conditions: PC-3
Procedure, shortened: (§2)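 PC-3 cells treated with 500 nM degrader for varying times. Lysates blotted for CDK2, CDK4, CDK6, CDK9, c-Myc and Mcl-1, each at 1/1000 primary antibody, with β-tubulin reference and chemiluminescent detection.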

[3] = target: Protein cereblon/Cyclin-dependent kinase 4 (Homo sapiens) (UniProt P11802+Q96SW2); assay: Protac activity at CRBN/CDK4 in AR-negative human PC3 cells assessed as induction of CDK4 protein degradation at 500 nM after 24 hrs by Western blot analysis; assay type: cell-based; conditions: PC-3; procedure, shortened: as §2
Sequence of Protein cereblon/Cyclin-dependent kinase 4 (Homo sapiens) (P11802 2-303 limits assumed): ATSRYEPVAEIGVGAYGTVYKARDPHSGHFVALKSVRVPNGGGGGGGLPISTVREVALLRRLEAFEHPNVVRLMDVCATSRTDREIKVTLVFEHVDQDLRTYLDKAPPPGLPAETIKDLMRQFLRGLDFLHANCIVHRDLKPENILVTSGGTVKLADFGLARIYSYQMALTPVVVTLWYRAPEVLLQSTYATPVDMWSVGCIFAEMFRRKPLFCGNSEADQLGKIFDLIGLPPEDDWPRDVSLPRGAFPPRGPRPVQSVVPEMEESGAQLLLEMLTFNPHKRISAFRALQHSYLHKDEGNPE
Sequence of Protein cereblon/Cyclin-dependent kinase 4 (Homo sapiens) (Q96SW2 whole entry partner): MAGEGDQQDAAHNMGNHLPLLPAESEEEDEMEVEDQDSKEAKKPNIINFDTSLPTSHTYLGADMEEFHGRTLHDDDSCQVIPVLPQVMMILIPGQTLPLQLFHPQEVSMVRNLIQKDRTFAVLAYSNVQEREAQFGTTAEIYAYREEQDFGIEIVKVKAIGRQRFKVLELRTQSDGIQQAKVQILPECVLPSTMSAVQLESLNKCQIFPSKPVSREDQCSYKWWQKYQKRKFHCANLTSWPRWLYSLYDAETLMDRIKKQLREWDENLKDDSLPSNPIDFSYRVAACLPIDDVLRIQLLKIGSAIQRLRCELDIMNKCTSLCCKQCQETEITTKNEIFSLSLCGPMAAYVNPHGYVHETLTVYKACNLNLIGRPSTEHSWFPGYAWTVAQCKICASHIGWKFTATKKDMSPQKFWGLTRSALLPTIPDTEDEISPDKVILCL

[4] = target: Protein cereblon/Cyclin-dependent kinase 6 (Homo sapiens) (UniProt Q00534+Q96SW2); assay: Protac activity at CRBN/CDK6 in AR-negative human PC3 cells assessed as induction of CDK4 protein degradation at 500 nM after 24 hrs by Western blot analysis; assay type: cell-based; conditions: PC-3; procedure, shortened: as §2
Sequence of Protein cereblon/Cyclin-dependent kinase 6 (Homo sapiens) (Q00534 whole entry, looked up): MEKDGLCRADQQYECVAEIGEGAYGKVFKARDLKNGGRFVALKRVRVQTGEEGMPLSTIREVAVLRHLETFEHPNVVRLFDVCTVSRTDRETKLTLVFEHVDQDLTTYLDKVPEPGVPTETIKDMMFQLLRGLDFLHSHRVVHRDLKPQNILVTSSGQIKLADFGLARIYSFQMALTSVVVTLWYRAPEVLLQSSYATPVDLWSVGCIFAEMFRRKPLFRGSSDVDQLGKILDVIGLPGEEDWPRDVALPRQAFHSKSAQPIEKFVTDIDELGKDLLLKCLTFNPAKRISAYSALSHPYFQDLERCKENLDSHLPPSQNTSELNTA
Sequence of Protein cereblon/Cyclin-dependent kinase 6 (Homo sapiens) (Q96SW2 whole entry, looked up): as the sequence (Q96SW2 whole entry partner) above

[5] = target: T1, Protein cereblon/Cyclin-dependent kinase 2/Cyclin-dependent kinase 9; assay: Protac activity at CRBN/CDK2/CDK9 in AR-negative human PC3 cells assessed as reduction in c-Myc protein expression at 500 nM measured after 2 to 24 hrs by Western blot analysis; assay type: cell-based; conditions: PC-3; procedure, shortened: as §2
[6] = target: T1, Protein cereblon/Cyclin-dependent kinase 2/Cyclin-dependent kinase 9; assay: Protac activity at CRBN/CDK2/CDK9 in AR-negative human PC3 cells assessed as CDK2 degradation at 250 nM preincubated with pomalidomide for 2 hrs and measured after 8 hrs by Western blot analysis; assay type: cell-based; conditions: PC-3
Procedure, shortened: (§3)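 PC-3 cells pretreated 2 h with 5 µM DMSO, FN-1501, pomalidomide or MG-132, then exposed to degrader at 250 nM for 8 h. Lysates probed for CDK2 and CDK9, β-tubulin as loading control. 50 µg protein per lane, 10% SDS-PAGE, chemiluminescent detection.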

[7] = target: T1, Protein cereblon/Cyclin-dependent kinase 2/Cyclin-dependent kinase 9; assay: Protac activity at CRBN/CDK2/CDK9 in AR-negative human PC3 cells assessed as CDK2 degradation at 250 nM preincubated with proteasome inhibitor MG132 for 2 hrs and measured after 8 hrs by Western blot analysis; assay type: cell-based; conditions: PC-3; procedure, shortened: as §3
L02 = assay: Cytotoxicity against human LO2 cells assessed as reduction in cell viability after 5 days by CCK-8 assay; assay type: cell-based; conditions: L02, 120 h; procedure, shortened: as §1
[8] = target: T1, Protein cereblon/Cyclin-dependent kinase 2/Cyclin-dependent kinase 9; assay: Protac activity at CRBN/CDK2/CDK9 in human HCT116 cells assessed as CDK2 degradation at 0.25 to 10 uM after 12 hrs by Westernblot analysis; assay type: cell-based; conditions: HCT-116
Procedure, shortened: (§4)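 22Rv1, HCT-116 (RPMI 1640, 10% FBS) and MCF-7 cells treated with degrader at indicated concentrations for 12 h. CDK2 and CDK9 blotted with β-tubulin loading control.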

PC-3 [9] = assay: Induction of cell cycle arrest in human PC3 cells assessed as accumulation at G0/G1 phase at 250 nM after 48 hrs by propidium iodide staining based flow cytometry (reference value: 59.80%); assay type: functional
PC-3 [10] = assay: Induction of cell cycle arrest in human PC3 cells assessed as accumulation at G0/G1 phase at 1 uM after 48 hrs by propidium iodide staining based flow cytometry (reference value: 59.80%); assay type: functional
PC-3 [11] = assay: Induction of cell cycle arrest in human PC3 cells assessed as accumulation at G2/M phase at 1 uM after 48 hrs by propidium iodide staining based flow cytometry (reference value: 22.24%); assay type: functional
[12] = target: T1, Protein cereblon/Cyclin-dependent kinase 2/Cyclin-dependent kinase 9; assay: Protac activity at CRBN/CDK2/CDK9 in AR-negative human PC3 cells assessed as induction of CDK2 protein degradation at 500 nM after 4 hrs by Western blot analysis; assay type: cell-based; conditions: PC-3; procedure, shortened: as §2
[13] = target: T1, Protein cereblon/Cyclin-dependent kinase 2/Cyclin-dependent kinase 9; assay: Protac activity at CRBN/CDK2/CDK9 in AR-negative human PC3 cells assessed as reduction in Mcl-1 protein expression at 500 nM measured after 2 to 24 hrs by Western blot analysis; assay type: cell-based; conditions: PC-3; procedure, shortened: as §2
[14] = target: T1, Protein cereblon/Cyclin-dependent kinase 2/Cyclin-dependent kinase 9; assay: Protac activity at CRBN/CDK2/CDK9 in human MCF7 cells assessed as CDK9 degradation at 0.25 to 10 uM after 12 hrs by Westernblot analysis; assay type: cell-based; procedure, shortened: as §4
[15] = target: T1, Protein cereblon/Cyclin-dependent kinase 2/Cyclin-dependent kinase 9; assay: Protac activity at CRBN/CDK2/CDK9 in human HCT116 cells assessed as CDK9 degradation at 0.25 to 10 uM after 12 hrs by Westernblot analysis; assay type: cell-based; conditions: HCT-116; procedure, shortened: as §4
[16] = target: T1, Protein cereblon/Cyclin-dependent kinase 2/Cyclin-dependent kinase 9; assay: Protac activity at CRBN/CDK2/CDK9 in AR-negative human PC3 cells assessed as induction of CDK9 protein degradation at 30 uM after 12 hrs by Western blot analysis; assay type: cell-based; conditions: PC-3
Procedure, shortened: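 PC-3 cells (5 × 10^5 per well) treated 12 h at single concentrations (50 nM, 500 nM, 1, 5 or 30 µM). RIPA lysates (50 µg) run on 10% SDS-PAGE and immunoblotted for CDK2, CDK5, CDK9 with β-tubulin loading control, then detected by chemiluminescence. Band intensities quantified densitometrically.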

- IC50 (PC-3 [1]): 0.12 µM
- Activity [2]: > 80%
- Activity [3]: inactive
- Activity [4]: inactive
- Activity [5]: Active
- Activity [6]: inactive
- Activity [7]: inactive
- Activity [8]: Active
- Activity [12]: Active
- Activity [13]: Active
- Activity [14]: Active
- Activity [15]: Active
- Activity [16]: Active
Compound: O=C(CCC(=O)N1CCN(Cc2ccc(NC(=O)c3n[nH]cc3Nc3ncnc4[nH]ccc34)cc2)CC1)NCCNc1cccc2c1C(=O)N(C1CCC(=O)NC1=O)C2=O (configuration not stated)
- IC50 (L02): 7.99 µM
- Activity (PC-3 [9]): 50.15%
- Activity (PC-3 [10]): 53.95%
- Activity (PC-3 [11]): 36.82%
